Screens from PubChem.
The list is not random: actives were taken first. Their share in the collection is about 1.8%.
Tn7 DDE FP: disrupts Tn7 cyclic peptide binding to fibrin D-Dimer-E complex. P02675. AID 720508. FP displacement of FITC-Tn7 peptide from fibrin DD(E); 0% = median of compound wells per plate. 370,000 compounds, 0.13% hits. inhibition, % at 8.3 µM;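 active = inhibition above the mean of compounds falling within the control limits plus 3 SD of them, cut at about 14% in these data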;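 also: 0% = plate median of compound wells and 100% = 10 µM Aha-Tn7 peptide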
Target sequence (P02675 whole entry, looked up): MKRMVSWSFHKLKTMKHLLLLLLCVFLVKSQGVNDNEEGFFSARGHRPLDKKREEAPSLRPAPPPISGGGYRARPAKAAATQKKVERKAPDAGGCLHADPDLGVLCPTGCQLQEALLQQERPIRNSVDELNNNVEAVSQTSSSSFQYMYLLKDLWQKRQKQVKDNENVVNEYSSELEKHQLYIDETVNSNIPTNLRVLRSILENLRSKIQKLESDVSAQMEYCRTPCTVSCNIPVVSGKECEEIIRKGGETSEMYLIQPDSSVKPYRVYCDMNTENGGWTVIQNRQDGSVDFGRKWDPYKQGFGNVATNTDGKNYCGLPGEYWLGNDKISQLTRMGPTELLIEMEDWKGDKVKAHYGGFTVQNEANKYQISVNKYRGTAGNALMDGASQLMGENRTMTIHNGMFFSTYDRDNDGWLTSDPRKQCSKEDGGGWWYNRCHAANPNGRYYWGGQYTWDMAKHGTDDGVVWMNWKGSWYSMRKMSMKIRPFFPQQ
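Measure: % inhibition scaled between sample-field median and high-control FP; Test system: human fibrin DD(E); Quantity: 2 µM final DD(E) protein; Doses: one dose, 8.3 µM nominal; Schedule: compound with protein 10 min, then 3 h after probe, room temperature; Detection: fluorescence polarization; Medium: Tris buffer with calcium and detergent, pH 7.8.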
SIAE inh: human SIAE inhibition, primary screen; SIAE FP-Rh probe binding, fluorescence polarization; inhibition, % at 9.66 µM; AID 1053197; 370,000 compounds, 0.69% hits;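 active = inhibition above a cutoff: mean of compounds within the control limits plus 3 SD of those, cut at about 17% in these data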;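 also: 0% = plate median of compound wells and 100% = probe without SIAE protein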
mABHD4 FP: inhibits mouse alpha/beta hydrolase domain 4; inhibition, % at 8.92 µM; 370,000 compounds, 0.54% hits; purified mABHD4, FP-Rh probe fluorescence polarization;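 active = inhibition exceeding the mean over every tested compound plus 3 SD, cut at about 30% in these data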;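 also: 0% = plate median of compound wells and 100% = S159A mutant with DMSO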
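assay system = mABHD4 protein | compound dosing = single nominal dose of 8.92 µM, 0.89% DMSO final | read-out basis = percent inhibition of probe binding, normalized to plate controls | schedule = Enzyme–compound pre-incubation 45 min, then probe 60 min, both 25 °C | detection = fluorescence polarization, excitation 525 nm, emission 598 nm, BODIPY TMR filters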
TCR-CD3 inh: human TCR-CD3 binding inhibition. TAMRA-labeled TCR probe fluorescence, biochemical. inhibition, % at 9.4 µM. 360,000 compounds, 0.37% hits. AID 651800; in the data active = inhibition above about 19%;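 also: recombinant mutant TCR 2C K166C tagged with TAMRA read by polarization; 0% = receptor in buffer alone and 100% = receptor with positive control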
HTRA1 inhibitor: HTRA1 (human) protease inhibition. inhibition, % at 5.96 µM. Q92743. 340,000 compounds, 0.5% hits. recombinant HTRA1, FP-rhodamine activity-based probe, fluorescence polarization; in the data active = inhibition above about 36%;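 also: 0% = enzyme with DMSO and 100% = wells lacking enzyme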
Tn6 DDE FP: DD(E)-Tn6 binding inhibition, primary FP screen; P02675; Fibrin DD(E) TRITC-Tn6 fluorescence polarization displacement; inhibition, % at 8.3 µM; 370,000 compounds, 0.21% hits; AID 720509;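 active = inhibition above a per-campaign cutoff: mean of compounds within control limits plus 3 SD, cut at about 15% in these data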;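 also: 0% = median of all compound wells on the plate and 100% = blocking peptide control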
SIAE inh conf: confirmation of human SIAE inhibitors. shares compounds with SIAE inh. 2,300 compounds, 13% hits. inhibition, % at 9.66 µM. AID 1117263. SIAE FP-Rh activity-based probe, fluorescence polarization;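 active = mean inhibition of the replicates above the hit cutoff set in the primary screen, cut at about 17% in these data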;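 also: 0% = SIAE with DMSO and probe and 100% = probe without SIAE; inhibitors lower polarization as more probe stays unbound to SIAE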
An asterisk follows results filed as active; nt = no result given.

SMILES	Tn7 DDE FP	SIAE inh	mABHD4 FP	TCR-CD3 inh	HTRA1 inhibitor	Tn6 DDE FP	SIAE inh conf
Nc1cc(Cl)nc(N/N=C/c2ccc([N+](=O)[O-])cc2)n1	-5	7	4	7	-5	-14	nt
c1ccc(OCc2ccc(CCCN3CCOCC3)cc2)cc1	-3	18*	3	5	0	-7	-1
CCOC(=O)C1=CCN(S(=O)(=O)c2ccc(Br)cc2)C1c1cccc(F)c1 (stereo not drawn)	2	-4	-5	2	nt	1	nt
Cc1nn(-c2ccccc2)c(Cl)c1C(=O)NCC(=O)O	2	19*	6	-6	5	2	0
COCCCNC(=O)C[C@H]1C[C@@]2(C(=O)OC)C(=C[C@H](COCc3ccccc3)O[C@@H]2C)N(Cc2ccc3c(c2)OCO3)C1=O	-6	29*	-1	-3	nt	2	3
O=C(c1ccc(C#Cc2ccccc2)cc1)N1CCC(O)CC1	-3	0	-3	nt	nt	2	nt
Cc1ccc(S(=O)(=O)N2CCN(C(=O)CCC(=O)NCc3ccc(F)cc3)CC2)cc1	0	18*	6	-3	0	6	2
Cc1ccc(-c2cnc(NCc3cc4c(cc3[N+](=O)[O-])OCO4)n2C)cc1C	3	1	14	-3	-2	-6	nt
C=CCOC(=O)N[C@@H](c1coc2ccccc2c1=O)[C@@H](C)/C=C/CC(=O)OC	4	4	-1	nt	nt	-1	nt
Nn1c(SCC(=O)Nc2ccc(S(=O)(=O)N3CCCC3)cc2)nnc1C(F)(F)F	9	17*	-3	-4	-2	3	-6
c1cc2c3c(cccc3c1)NC1(CCCCC1)N2	-2	30*	-1	3	32	-31	9
S=c1[nH]ncn1/N=C/c1ccccn1	-7	17*	-7	3	6	-4	-2
Cc1cc(=O)[nH]c(N/N=C/c2c(C)nn(-c3ccccc3)c2C)n1	4	2	1	-2	4	-7	nt
CCN1CCN(S(=O)(=O)c2ccc(Cl)c(C(=O)N(C)CCOc3ccc(Cl)cc3)c2)CC1	-8	20*	-1	-1	-3	-3	1
CN=CC1=C(O)c2ccccc2C1=O	3	10	0	-9	3	4	nt
O=C(CN1CCN(c2ccc(O)cc2)CC1)Nc1cc(S(=O)(=O)N2CCCC2)ccc1Cl	-3	7	18	-12	-18	-3	nt
COc1ccc(/C=C2/C(=O)ON=C2C)cc1Cl	-1	22*	4	-2	4	-7	4
CCN(CC)CCCN1C(=O)C2=C(C1=O)C1N(C)c3ccccc3[C@@]13C[C@@H](CO)N(C(=O)CCC(=O)OC)C3=N2 (stereo partly drawn)	4	3	-3	nt	nt	7	nt
S=C1Nc2ccccc2CS1	3	7	0	2	-3	5	nt
COc1cc(/C=N/Nc2nc3ccccc3[nH]2)ccc1O	-13	18*	22	2	14	-6	0
CC(C)c1[nH]nc2c1C(c1cccc(OC(=O)N3CCOCC3)c1)C(C#N)=C(N)O2 (stereo not drawn)	-4	5	-5	-5	5	8	nt
O=c1[nH]c2cc3c(cc2cc1CN(Cc1ccc2c(c1)OCO2)Cc1nnnn1CC1CCCO1)OCO3 (stereo not drawn)	1	59*	-1	0	-1	3	-6
CN1OC[C@@H]2CN3C(=Nc4cc(C(F)(F)F)cc(C(F)(F)F)c4)Sc4ccccc4[C@@H]3C[C@@H]21	7	1	-8	-5	nt	12	nt
CCOC(=O)C1(C(=O)OCC)N=C(c2ccccc2)C=C1c1ccccc1	9	2	-7	9	nt	6	nt
CCOc1cc(/C=N/N=C2/NC(=O)C(CC(=O)O)S2)ccc1OCc1ccc(Cl)cc1 (stereo not drawn)	0	1	-7	5	-4	-2	nt
CC(C)CSc1nnc(-c2ccco2)n1C	1	0	2	nt	nt	-7	nt
